Results as given in paper PMC3032979 (Structure (London, England : 1993), 2011).
Where two headings read alike, the source gives them in different places.

How the values were obtained:
(L343F)CAR:RXR = biological target: T1, (L343F)CAR:RXR (Mus musculus, UniProt O35627, L343F); test: ITC, SRC1 peptide binding to; parameters: species or system murine (mCAR LBD), human (RXR LBD); conditions: for ΔG / −TΔS / n (one-site binding model) / ΔH: SRC1 peptide binding, 25°C; for ΔG / −TΔS: pH 7.2; for n (one-site binding model) / ΔH: pH 7.2, average of at least three experiments ± SD
T1 sequence (O35627 117-358 L343F): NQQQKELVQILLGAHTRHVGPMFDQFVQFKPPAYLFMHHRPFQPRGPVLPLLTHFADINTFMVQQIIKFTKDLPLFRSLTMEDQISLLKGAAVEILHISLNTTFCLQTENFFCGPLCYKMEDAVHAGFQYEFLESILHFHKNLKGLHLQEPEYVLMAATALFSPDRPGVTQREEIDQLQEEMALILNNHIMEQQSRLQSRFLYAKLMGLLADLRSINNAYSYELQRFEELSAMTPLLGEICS
T1 sequence (P19793 225-462 partner limits assumed): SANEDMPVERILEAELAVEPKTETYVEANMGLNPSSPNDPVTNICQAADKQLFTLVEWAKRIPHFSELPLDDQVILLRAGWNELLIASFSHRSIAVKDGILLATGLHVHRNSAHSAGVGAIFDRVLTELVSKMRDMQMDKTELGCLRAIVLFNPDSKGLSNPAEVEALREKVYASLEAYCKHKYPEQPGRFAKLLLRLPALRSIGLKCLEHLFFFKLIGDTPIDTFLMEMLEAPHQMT

(L343A)CAR:RXR = (L343A)CAR:RXR (Mus musculus, UniProt O35627, L343A); test: ITC, SRC1 peptide binding to; parameters: species or system murine (mCAR LBD), human (RXR LBD); conditions: for ΔG / −TΔS / n (one-site binding model) / ΔH: SRC1 peptide binding, 25°C; for ΔG / −TΔS: pH 7.2; for n (one-site binding model) / ΔH: pH 7.2, average of at least three experiments ± SD
CAR:RXR [1] = biological target: T2, CAR:RXR (Mus musculus, UniProt O35627); test: ITC, SRC1 box 2 peptide binding to wild-type CAR:RXR LBDs; parameters: species or system murine (mCAR LBD), human (RXR LBD); conditions: for affinity of ligand-bound CAR:RXR for SRC1 coactivator (in words): saturating meclizine versus TCPOBOP
mCAR = conditions: LXRE response element, HepG2 cells; ref Huang et al., 2004; cited from earlier work
CAR LBD within CAR:RXR = test: differential amide HDX MS, CAR portion of CAR:RXR; parameters: species or system murine; conditions: for HDX kinetics versus unliganded CAR:RXR (in words): 4°C, pH 8, 10–3600 seconds
CAR:(W282F)RXR = test: steady-state tryptophan fluorescence quenching, CAR:; assay type: binding, murine (mCAR LBD), human (RXR LBD); conditions: 1.0 μM protein (Figure S2); excitation 295 nm; pH 8.0
murine CAR = conditions: cited from earlier work
CAR:(W305F)RXR = test: steady-state tryptophan fluorescence quenching, CAR:; assay type: binding, murine (mCAR LBD), human (RXR LBD); conditions: 1.0 μM protein (Figure S2); excitation 295 nm; pH 8.0
In short: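 Human RXR LBD (residues 225–462) carrying W305F, co-expressed with CAR LBD in E. coli BL21(DE3) Gold (0.5 mM IPTG, 20 h, 20°C). Heterodimer purified by Ni-NTA, then size exclusion in 20 mM Tris-HCl pH 8.0, 250 mM NaCl, 2.5 mM EDTA, 5.0 mM DTT. Steady-state emission scanned 305–400 nm and compared with wild-type and W282F heterodimers at 340 nm.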

CAR:RXR [2] = biological target: T2, CAR:RXR; test: effect of CAR ligands on 9-cis-retinoic acid; assay type: binding, murine (mCAR LBD), human (RXR LBD); conditions: fluorescence quenching at 340 nm upon titrating 9c into CAR:RXR
RXR LBD within CAR:RXR = test: differential amide HDX MS, RXR portion of CAR:RXR; parameters: species or system human; conditions: 4°C, pH 8, 10–3600 seconds
human CAR isoform = conditions: ref Huang et al., 2004; cited from earlier work
[3] = SRC1 peptide binding in the presence of meclizine (ten-fold excess), 25°C, pH 7.2
[4] = SRC1 peptide binding in the presence of meclizine (ten-fold excess), 25°C, pH 7.2, average of at least three experiments ± SD
[5] = residues 327–358 (H10, H11, H12)

(L343A)CAR:RXR, sequence (O35627 117-358 L343A, other chains not shown): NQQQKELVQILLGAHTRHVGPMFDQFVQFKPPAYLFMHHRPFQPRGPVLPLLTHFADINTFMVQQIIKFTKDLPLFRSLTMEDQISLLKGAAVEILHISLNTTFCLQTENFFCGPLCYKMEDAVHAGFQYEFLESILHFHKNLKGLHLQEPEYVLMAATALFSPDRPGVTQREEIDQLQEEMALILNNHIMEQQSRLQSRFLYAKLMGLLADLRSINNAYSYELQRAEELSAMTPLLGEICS
T2 sequence (O35627 117-358, other chains not shown): as the sequence (O35627 117-358 L343A, other chains not shown) above, with A227L counted along it

CC[C@H](C)[C@H](NC(=O)[C@H](CCCCN)NC(=O)[C@H](Cc1c[nH]cn1)NC(=O)[C@@H](N)CCCNC(=N)N)C(=O)N[C@@H](CC(C)C)C(=O)N[C@@H](Cc1c[nH]cn1)C(=O)N[C@@H](CCCNC(=N)N)C(=O)N[C@@H](CC(C)C)C(=O)N[C@@H](CC(C)C)C(=O)N[C@@H](CCC(N)=O)C(=O)N[C@@H](CCC(=O)O)C(=O)NCC(=O)N[C@@H](CO)C(=O)O [SRC1 peptide]
affinity for coactivator and entropy (in words) ((L343F)CAR:RXR; (L343F)CAR:RXR, no ligand, versus wild-type complex): significantly greater affinity for coactivator and lower unfavorable entropy compared to the wild-type complex
ΔG ((L343F)CAR:RXR; L343F (androstenol)): -7.3 kcal/mol
−TΔS ((L343F)CAR:RXR; L343F (androstenol)): 2.7 kcal/mol
n (one-site binding model) ((L343F)CAR:RXR; L343F (androstenol)): 1.0 ± 0.04
ΔH ((L343F)CAR:RXR; L343F (androstenol)): -10.0 ± 0.2 kcal/mol
ΔG ((L343F)CAR:RXR; L343F (no ligand)): -8.2 kcal/mol
−TΔS ((L343F)CAR:RXR; L343F (no ligand)): 0.30 kcal/mol
n (one-site binding model) ((L343F)CAR:RXR; L343F (no ligand)): 0.97 ± 0.05
ΔH ((L343F)CAR:RXR; L343F (no ligand)): -8.5 ± 0.2 kcal/mol
unfavorable entropy (TΔS) of SRC1 peptide binding (in words) ((L343A)CAR:RXR; (L343A)CAR:RXR, no ligand): appreciably higher unfavorable entropy (TΔS)
affinity for SRC1 peptide (in words) ((L343A)CAR:RXR; (L343A)CAR:RXR, no ligand, versus wild-type CAR): lower than wild-type CAR
ΔG ((L343A)CAR:RXR; L343A (TCPOBOP)): -7.8 kcal/mol
−TΔS ((L343A)CAR:RXR; L343A (TCPOBOP)): 3.7 kcal/mol
n (one-site binding model) ((L343A)CAR:RXR; L343A (TCPOBOP)): 0.92 ± 0.14
ΔH ((L343A)CAR:RXR; L343A (TCPOBOP)): -11.5 ± 0.8 kcal/mol
ΔG ((L343A)CAR:RXR; L343A (no ligand)): -6.6 kcal/mol
−TΔS ((L343A)CAR:RXR; L343A (no ligand)): 4.0 kcal/mol
n (one-site binding model) ((L343A)CAR:RXR; L343A (no ligand)): 1.0 ± 0.13
ΔH ((L343A)CAR:RXR; L343A (no ligand)): -10.6 ± 0.5 kcal/mol
ΔG (CAR:RXR [1]; [3]): -8.2 kcal/mol
−TΔS (CAR:RXR [1]; [3]): 1.7 kcal/mol
n (one-site binding model) (CAR:RXR [1]; [4]): 0.95 ± 0.08
ΔH (CAR:RXR [1]; [4]): -9.9 ± 0.3 kcal/mol

Clc1cnc(Oc2ccc(Oc3ncc(Cl)cc3Cl)cc2)c(Cl)c1 [TCPOBOP, 1,4-bis[2-(3,5-dichloropyridyloxy)]benzene]
agonist response (in words) (mCAR): stronger agonist response from CAR than meclizine
overall impact on conformational dynamics of CAR (in words) (CAR LBD within CAR:RXR; differential HDX, TCPOBOP compared with meclizine): broader and of greater magnitude than that of meclizine
HDX kinetics versus unliganded CAR:RXR (in words) (CAR LBD within CAR:RXR; residues 143–178 (helices H2′, H2″, parts of H3)): significant protection from exchange
HDX kinetics versus unliganded CAR:RXR (in words) (CAR LBD within CAR:RXR; [5]): most significant reductions in HDX behavior
HDX exchange kinetics, residues 339–345 in CAR (in words) (CAR LBD within CAR:RXR; residues 339–345, CAR(TCPOBOP):RXR compared with CAR(meclizine):RXR): greater magnitude reduction in exchange kinetics
tryptophan quenching of CAR:(W282F)RXR (in words) (CAR:(W282F)RXR): strong dose-dependent increase in tryptophan quenching
transactivation by murine CAR (in words) (murine CAR; ref Tzameli et al., 2000): further enhanced
tryptophan fluorescence response of CAR:(W305F)RXR (in words) (CAR:(W305F)RXR): no significant response
effect on 9c binding to CAR:RXR (in words) (CAR:RXR [2]): do not appear to significantly affect 9-cis-retinoic acid (9c) binding to CAR:RXR
HDX kinetics of RXR versus unliganded CAR:RXR (in words) (RXR LBD within CAR:RXR; RXR residues 416–432 (helix H10)): significant reduction in HDX kinetics
affinity of ligand-bound CAR:RXR for SRC1 coactivator (in words) (CAR:RXR [1]): higher affinity for coactivator than meclizine

C[C@]12CC[C@@H](O)C[C@@H]1CC[C@@H]1[C@@H]2CC[C@]2(C)C=CC[C@@H]12 [androstenol, 5α-androst-16-en-3α-ol]
ligand function on murine CAR (in words) (murine CAR; androstane metabolites, ref Forman et al., 1998): physiological inverse agonist ligands of murine CAR

Cc1cccc(CN2CCN(C(c3ccccc3)c3ccc(Cl)cc3)CC2)c1 (stereo not drawn) [meclizine, 1-[(4-chlorophenyl)(phenyl)methyl]-4-(3-methylbenzyl)piperazine]
function on human CAR (in words) (human CAR isoform): inverse agonist
agonist response (in words) (mCAR): mCAR agonist
HDX kinetics versus unliganded CAR:RXR (in words) (CAR LBD within CAR:RXR; residues 228–245 (segment of β-sheet and H6)): significantly protected to exchange
HDX kinetics versus unliganded CAR:RXR (in words) (CAR LBD within CAR:RXR; [5]): significantly protected to exchange
transactivation by murine CAR (in words) (murine CAR; ref Huang et al., 2004): further enhanced
HDX kinetics of RXR versus unliganded CAR:RXR (in words) (RXR LBD within CAR:RXR; 84 regions of RXR): no significant differences in exchange kinetics in RXR
affinity of ligand-bound CAR:RXR for SRC1 coactivator (in words) (CAR:RXR [1]): affinity for coactivator is less than CAR(TCPOBOP)
